Experimental data published in ChEMBL document CHEMBL2021808, “Chemical synthesis and biological evaluation of triazole derivatives as inhibitors of InhA and antituberculosis agents” (Eur J Med Chem, 2012).
Values after ≈ are worked out from the molar mass of the structure shown. Active and inactive are the calls of the source. No cut-off for these calls is given here.

Tests used:
[1] = target: T1, Enoyl-[acyl-carrier-protein] reductase [NADH] (Mycobacterium tuberculosis) (UniProt P9WGR1); assay: Inhibition of Mycobacterium tuberculosis recombinant InhA expressed in Escherichia coli using trans-2-dodecenoyl-coenzyme-A as substrate at 50 uM
T1 sequence (whole entry): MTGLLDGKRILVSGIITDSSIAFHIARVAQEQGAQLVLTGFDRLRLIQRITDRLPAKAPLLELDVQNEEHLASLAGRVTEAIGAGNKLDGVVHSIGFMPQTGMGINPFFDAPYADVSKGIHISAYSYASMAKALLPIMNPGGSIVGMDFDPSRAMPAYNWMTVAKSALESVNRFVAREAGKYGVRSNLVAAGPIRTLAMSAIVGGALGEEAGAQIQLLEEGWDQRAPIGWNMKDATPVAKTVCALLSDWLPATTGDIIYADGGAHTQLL
How it was run: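 Recombinant InhA was expressed in E. coli and purified. Reactions with DD-CoA substrate, NADH and inhibitor were run in 30 mM PIPES, 150 mM NaCl, pH 6.8, and started by adding InhA (100 nM final). Percent inhibition was calculated from initial velocity against a no-inhibitor control. Run in triplicate.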

[2] = system: Mycobacterium tuberculosis; assay: Antimycobacterial activity against Mycobacterium tuberculosis H37Rv by two-fold serial dilution method; assay type: functional
How it was run: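 A single colony was grown in complete Middlebrook 7H9 at 37 °C to exponential phase (about 10⁸ CFU/mL, OD600 0.8–1.0). Cultures were diluted to about 10⁷ CFU/mL and streaked onto plates with two-fold dilutions of compound. MIC is the minimal inhibitory concentration.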

Structure (SMILES)	inhibition [1]	MIC [2] [µg/mL]
CCCCCCc1cn(Cc2ccccc2)nn1	21%	25 (≈ 103 µM)
CCCCCCCCCCCCc1cn(CCc2ccc(OC)c(OC)c2)nn1	inactive	0.25 (≈ 0.623 µM)
CCCCCCCCCCc1cn(CCc2ccc(OC)c(OC)c2)nn1	21%	2 (≈ 5.35 µM)
CCCCCCCCCn1cc(Cc2ccccc2)nn1	75%	25 (≈ 87.6 µM)
CCCCCCCCn1cc(Cc2ccccc2)nn1	73%	25 (≈ 92.1 µM)
CCCCCCCCCCc1cn(CCc2ccccc2OC)nn1	48%	2 (≈ 5.82 µM)
CCCCCCc1cn(CCc2ccccc2)nn1	10%	10 (≈ 38.9 µM)
CCCCCCCCCCCCn1cc(Cc2ccccc2)nn1	58%	25 (≈ 76.3 µM)
CCCCCCCCCCCCn1cc(COc2ccc(Cl)cc2OC)nn1	35%	> 4
CCCCCCCCCCCCc1cn(Cc2cccc(OC)c2)nn1	46%	4 (≈ 11.2 µM)
CCCCCCc1cn(Cc2cccc(OC)c2)nn1	inactive	> 4
CCCCCCCCCCCCn1cc(CCc2ccccc2)nn1		0.5 (≈ 1.46 µM)
CCCCCCCCCCc1cn(CCc2ccccc2C)nn1	58%	2 (≈ 6.11 µM)
CCCCCCc1cn(Cc2cccc(Cl)c2)nn1	inactive	4 (≈ 14.4 µM)
CCCCCCCCn1cc(-c2cccc(C)c2)nn1	33%	> 4
CCCCCCCCCCc1cn(Cc2cccc(Cl)c2)nn1	42%	4 (≈ 12 µM)

Structure (SMILES)	inhibition [1]	MIC [2] [µg/mL]
CCCCCCCCCCc1cn(Cc2ccccc2)nn1	44%	> 4
CCCCCCCCCCc1cn(Cc2cccc(OC)c2)nn1	20%	> 4
CCCCCCCCCCc1cn(Cc2cc(OC)cc(OC)c2)nn1	24%	> 4
CCCCCCCCc1cn(CCc2ccccc2C)nn1	37%	2 (≈ 6.68 µM)
CCCCCCCCCCc1cn(CCc2ccccc2)nn1	43%	4 (≈ 12.8 µM)
CCCCCCCCCCCCc1cn(CCc2ccccc2)nn1	67%	4 (≈ 11.7 µM)
CCCCCCCCn1cc(-c2cccc(O)c2)nn1	inactive	
CCCCCCCCCCCCn1nncc1CCc1ccccc1	9%	> 4
CCCCCCCCCCCCc1cn(CCc2ccccc2OC)nn1	61%	2 (≈ 5.38 µM)
CCCCCCCCCCCCn1cc(COc2ccccc2)nn1	54%	2 (≈ 5.82 µM)
CCCCCCCCCCCCn1cc(COc2ccc(Cl)cc2Cl)nn1	< 5%	4 (≈ 9.7 µM)
CCCCCCc1cn(Cc2cc(C)cc(C)c2)nn1	19%	
CCCCCCCCCCc1cnnn1CCc1ccccc1	33%	> 4
CCCCCCCCCCCCc1cn(Cc2ccccc2)nn1	52%	> 4
CCCCCCCCc1cn(Cc2ccccc2)nn1	34%	> 4
